Measured values reported in ChEMBL document CHEMBL4038305, “Benzoxaborole Antimalarial Agents. Part 5. Lead Optimization of Novel Amide Pyrazinyloxy Benzoxaboroles and Identification of a Preclinical Candidate” (J Med Chem, 2017).

Tests used:
[1] = Terminal half life in CD1 mouse at 5 mg/kg, po via gavage by HPLC/MS analysis; format: ADME, organism-based; details: in vivo, read-out: beta t1/2 (converted)
In short: (§1)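 Female CD-1 mice, male SD rats or beagle dogs given 5 mg/kg by iv injection or oral gavage. Formulation was PEG300/propylene glycol/water 55/25/20, pH 6. Blood samples analysed by HPLC–MS/MS; parameters include AUC0-inf extrapolated to infinity and terminal half-life.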

[2] = Oral bioavailability in CD1 mouse at 5 mg/kg by HPLC/MS analysis; format: ADME, organism-based; details: in vivo; in short: as §1
[3] = Metabolic stability in rat hepatocytes at 22 uM after 44 hrs; format: ADME, cell-based, Hepatocyte
[4] = test system: Plasmodium berghei; experiment: Antimalarial activity against Plasmodium berghei infected in Swiss Webster mouse assessed as mouse survival rate at 100 mg/kg administered once daily via oral gavage for 4 consecutive days beginning 1 hr after infection measured on day 4 post infection relative to control; format: functional
In short: (§2)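 Mice given an intraperitoneal injection of P. berghei-infected erythrocytes taken from a previously infected animal. Oral dosing once daily for 4 consecutive days, starting 1 h after infection. Vehicle: polyethylene glycol 300/propylene glycol/water (weight ratio 55/25/20). Percent survival recorded daily from day 4 to day 20. Chloroquine 30 mg/kg and vehicle-only groups served as controls.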

[5] = test system: Plasmodium berghei; experiment: Antimalarial activity against Plasmodium berghei infected in Swiss Webster mouse assessed as mouse survival rate at 11 mg/kg administered once daily via oral gavage for 4 consecutive days beginning 1 hr after infection measured on day 4 post infection relative to control; format: functional
In short: (§3)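 P. berghei-infected erythrocytes taken from a previously infected mouse were injected intraperitoneally. Oral dosing, once daily for 4 consecutive days, began 1 h after infection, in polyethylene glycol 300/propylene glycol/water (55/25/20 by weight). Chloroquine at 30 mg/kg was the positive control, with a vehicle-only group. Percent survival was recorded daily from day 4 to day 20.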

[6] = test system: Plasmodium berghei; experiment: Antimalarial activity against Plasmodium berghei infected in Swiss Webster mouse assessed as mouse survival rate at 3.7 mg/kg administered once daily via oral gavage for 4 consecutive days beginning 1 hr after infection measured on day 4 post infection relative to control; format: functional; in short: as §3
[7] = test system: Plasmodium berghei; experiment: Antimalarial activity against Plasmodium berghei infected in Swiss Webster mouse assessed as mouse survival rate at 0.1 mg/kg administered once daily via oral gavage for 4 consecutive days beginning 1 hr after infection measured on day 4 post infection relative to control; format: functional; in short: as §2
[8] = test system: Plasmodium berghei; experiment: Antimalarial activity against Plasmodium berghei infected in Swiss Webster mouse assessed as mouse survival rate at 3.7 mg/kg administered once daily via oral gavage for 4 consecutive days beginning 1 hr after infection measured on day 5 post infection relative to control; format: functional; in short: as §3
[9] = test system: Plasmodium berghei; experiment: Antimalarial activity against Plasmodium berghei infected in Swiss Webster mouse assessed as mouse survival rate at 1.2 mg/kg administered once daily via oral gavage for 4 consecutive days beginning 1 hr after infection measured on day 5 post infection relative to control; format: functional; in short: as §2
[10] = test system: Plasmodium berghei; experiment: Antimalarial activity against Plasmodium berghei infected in Swiss Webster mouse assessed as mouse survival rate at 0.1 mg/kg administered once daily via oral gavage for 4 consecutive days beginning 1 hr after infection measured on day 5 post infection relative to control; format: functional; in short: as §2
[11] = test system: Plasmodium berghei; experiment: Antimalarial activity against Plasmodium berghei infected in Swiss Webster mouse assessed as mouse survival rate at 11 mg/kg administered once daily via oral gavage for 4 consecutive days beginning 1 hr after infection measured on day 6 post infection relative to control; format: functional; in short: as §3
[12] = test system: Plasmodium berghei; experiment: Antimalarial activity against Plasmodium berghei infected in Swiss Webster mouse assessed as mouse survival rate at 0.4 mg/kg administered once daily via oral gavage for 4 consecutive days beginning 1 hr after infection measured on day 6 post infection relative to control; format: functional; in short: as §2
[13] = test system: Plasmodium berghei; experiment: Antimalarial activity against Plasmodium berghei infected in Swiss Webster mouse assessed as mouse survival rate at 0.1 mg/kg administered once daily via oral gavage for 4 consecutive days beginning 1 hr after infection measured on day 6 post infection relative to control; format: functional; in short: as §2
[14] = test system: Plasmodium berghei; experiment: Antimalarial activity against Plasmodium berghei infected in Swiss Webster mouse assessed as mouse survival rate at 100 mg/kg administered once daily via oral gavage for 4 consecutive days beginning 1 hr after infection measured on day 7 post infection relative to control; format: functional; in short: as §2
[15] = test system: Plasmodium berghei; experiment: Antimalarial activity against Plasmodium berghei infected in Swiss Webster mouse assessed as mouse survival rate at 33 mg/kg administered once daily via oral gavage for 4 consecutive days beginning 1 hr after infection measured on day 7 post infection relative to control; format: functional; in short: as §3
[16] = test system: Plasmodium berghei; experiment: Antimalarial activity against Plasmodium berghei infected in Swiss Webster mouse assessed as mouse survival rate at 1.2 mg/kg administered once daily via oral gavage for 4 consecutive days beginning 1 hr after infection measured on day 7 post infection relative to control; format: functional; in short: as §2
[17] = test system: Plasmodium berghei; experiment: Antimalarial activity against Plasmodium berghei infected in Swiss Webster mouse assessed as mouse survival rate at 0.1 mg/kg administered once daily via oral gavage for 4 consecutive days beginning 1 hr after infection measured on day 7 post infection relative to control; format: functional; in short: as §2
[18] = test system: Plasmodium berghei; experiment: Antimalarial activity against Plasmodium berghei infected in Swiss Webster mouse assessed as mouse survival rate at 11 mg/kg administered once daily via oral gavage for 4 consecutive days beginning 1 hr after infection measured on day 9 post infection relative to control; format: functional; in short: as §3
[19] = test system: Plasmodium berghei; experiment: Antimalarial activity against Plasmodium berghei infected in Swiss Webster mouse assessed as mouse survival rate at 33 mg/kg administered once daily via oral gavage for 4 consecutive days beginning 1 hr after infection measured on day 10 post infection relative to control; format: functional; in short: as §3
[20] = test system: Plasmodium berghei; experiment: Antimalarial activity against Plasmodium berghei infected in Swiss Webster mouse assessed as mouse survival rate at 100 mg/kg administered once daily via oral gavage for 4 consecutive days beginning 1 hr after infection measured on day 11 post infection relative to control; format: functional; in short: as §2
[21] = test system: Plasmodium berghei; experiment: Antimalarial activity against Plasmodium berghei infected in Swiss Webster mouse assessed as mouse survival rate at 33 mg/kg administered once daily via oral gavage for 4 consecutive days beginning 1 hr after infection measured on day 11 post infection relative to control; format: functional; in short: as §3
[22] = test system: Plasmodium berghei; experiment: Antimalarial activity against Plasmodium berghei infected in Swiss Webster mouse assessed as mouse survival rate at 100 mg/kg administered once daily via oral gavage for 4 consecutive days beginning 1 hr after infection measured on day 12 post infection relative to control; format: functional; in short: as §2
[23] = test system: Plasmodium berghei; experiment: Antimalarial activity against Plasmodium berghei infected in Swiss Webster mouse assessed as mouse survival rate at 100 mg/kg administered once daily via oral gavage for 4 consecutive days beginning 1 hr after infection measured on day 13 post infection relative to control; format: functional; in short: as §2
[24] = test system: Plasmodium berghei; experiment: Antimalarial activity against Plasmodium berghei infected in Swiss Webster mouse assessed as mouse survival rate at 33 mg/kg administered once daily via oral gavage for 4 consecutive days beginning 1 hr after infection measured on day 13 post infection relative to control; format: functional; in short: as §3
[25] = test system: Plasmodium berghei; experiment: Antimalarial activity against Plasmodium berghei infected in Swiss Webster mouse assessed as mouse survival rate at 100 mg/kg administered once daily via oral gavage for 4 consecutive days beginning 1 hr after infection measured on day 14 post infection relative to control; format: functional; in short: as §2
[26] = test system: Plasmodium falciparum; experiment: Antimalarial activity against Plasmodium falciparum 3D7 0087/N9 infected in NOD/SCID IL2R gamma null mouse assessed as compound concentration in whole blood require to reduce parasitemia in peripheral blood administered once daily via oral gavage for 4 consecutive days measured on day 7 post infection; format: functional
[27] = test system: Plasmodium berghei; experiment: Antimalarial activity against Plasmodium berghei infected in Swiss Webster mouse assessed as mouse survival rate administered once daily via oral gavage for 4 consecutive days beginning 1 hr after infection measured on day 4 post infection; format: functional; in short: as §2

## Cc1c(Oc2cnc(C(=O)N3CC(C)(O)C3)cn2)ccc2c1B(O)OC2
[1]
  half-life: 6.8 h
[2]
  bioavailability: 101%
[3]
  Stability: Stable
[4]
  survival at 100 mg/kg: 100%
[5]
  survival at 11 mg/kg: 100%
[6]
  survival at 3.7 mg/kg: 100%
[7]
  survival at 0.1 mg/kg: 100%
[8]
  survival at 3.7 mg/kg: 100%
[9]
  survival at 1.2 mg/kg: 100%
[10]
  survival at 0.1 mg/kg: 100%
[11]
  survival at 11 mg/kg: 100%
[12]
  survival at 0.4 mg/kg: 100%
[13]
  survival at 0.1 mg/kg: 100%
[14]
  survival at 100 mg/kg: 100%
[15]
  survival at 33 mg/kg: 100%
[16]
  survival at 1.2 mg/kg: 0%
[17]
  survival at 0.1 mg/kg: 0%
[18]
  survival at 11 mg/kg: 0%
[19]
  survival at 33 mg/kg: 100%
[20]
  survival at 100 mg/kg: 100%
[21]
  survival at 33 mg/kg: 100%
[22]
  survival at 100 mg/kg: 100%
[23]
  survival at 100 mg/kg: 100%
[24]
  survival at 33 mg/kg: 100%
[25]
  survival at 100 mg/kg: 60%
[26]
  AUCED90: 1.4 µg.hr/ml/day
[27]
  ED90: 1.9 to 1.92 mg/kg
